Laboratory results reported in ChEMBL document CHEMBL1138023, “Macrocyclic ketone analogues of halichondrin B” (Bioorg Med Chem Lett, 2004).
pIC50: −log10 of the molar value.

Key:
P388 = experiment: Fold resistance calculated as the inhibition concentration ratio between retrovirally transformed murine P388/VMDRC.04 and parental P388 cells; assay type: functional
Outline: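 Readout of P-glycoprotein (PgP) susceptibility: IC50 in the retrovirally transformed P388/VMDRC.04 line divided by IC50 in parental P388 cells, giving fold resistance.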

U-937 [1] = experiment: In vitro inhibitory concentration required to inhibit the growth of U937 cells was determined at 0 hr by mitotic block reversibility assay; assay type: functional; conditions: Homo sapiens, U-937, 0 h
[2] = In vitro reversibility ratio in U937 cells; assay type: functional, U-937
Outline: (§1)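 Human histiocytic lymphoma U937 cells, read by flow cytometry. Scores whether a complete mitotic block is maintained 10 h after drug washout.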

U-937 [3] = experiment: In vitro inhibitory concentration required to inhibit the growth of U937 cells was determined at 10 hr by mitotic block reversibility assay; assay type: functional; conditions: Homo sapiens, U-937, 10 h; outline: as §1
DLD-1 = experiment: In vitro inhibitory concentration required to inhibit the growth of DLD-1 cells under continuous exposure conditions for 3-4 days; assay type: functional, cell-based; conditions: Homo sapiens
Outline: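 Human colon cancer DLD-1 cells grown under continuous drug exposure for 3–4 days. Growth inhibition measured and IC50 reported ± SEM, n = number of experiments.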

Compound	FR (P388)	IC99 (U-937 [1]) [µM]	Reversibility ratio [2]	IC99 (U-937 [3]) [µM]	pIC50 (DLD-1)
C=C1C[C@@H]2CC[C@@]34C[C@@H]5O[C@@H]6C(O[C@H]7CC[C@H](CC(=O)C[C@@H]8[C@@H](OC)[C@@H](C[C@H](O)CSc9ccc(Cl)cc9)O[C@H]8C[C@H]8O[C@@H](CC[C@@H]1O2)C[C@@H](C)C8=C)O[C@@H]7[C@@H]6O3)[C@H]5O4	2	0.01	20	0.2	8.92
C=C1C[C@@H]2CC[C@@]34C[C@@H]5O[C@@H]6C(O[C@H]7CC[C@H](CC(=O)C[C@@H]8[C@@H](OC)[C@@H](C[C@H](O)CNC(=O)c9ccc(Cl)cc9)O[C@H]8C[C@H]8O[C@@H](CC[C@@H]1O2)C[C@@H](C)C8=C)O[C@@H]7[C@@H]6O3)[C@H]5O4	5.9	0.003	7	0.02	9.16
C=C1C[C@@H]2CC[C@@]34C[C@@H]5O[C@@H]6C(O[C@H]7CC[C@H](CC(=O)C[C@@H]8[C@@H](OC)[C@@H](C[C@H](O)CS(=O)(=O)c9ccc(Cl)cc9)O[C@H]8C[C@H]8O[C@@H](CC[C@@H]1O2)C[C@@H](C)C8=C)O[C@@H]7[C@@H]6O3)[C@H]5O4	3.2	0.003	10	0.03	9.18
C=C1C[C@@H]2CC[C@@]34C[C@@H]5O[C@@H]6C(O[C@H]7CC[C@H](CC(=O)C[C@@H]8[C@@H](OC)[C@@H](C[C@H](O)CC#N)O[C@H]8C[C@H]8O[C@@H](CC[C@@H]1O2)C[C@@H](C)C8=C)O[C@@H]7[C@@H]6O3)[C@H]5O4	7	0.002	15	0.03	9.31
C=C1C[C@@H]2CC[C@@]34C[C@@H]5O[C@@H]6C(O[C@H]7CC[C@H](CC(=O)C[C@@H]8[C@@H](OC)[C@@H](C[C@H](O)COS(C)(=O)=O)O[C@H]8C[C@H]8O[C@@H](CC[C@@H]1O2)C[C@@H](C)C8=C)O[C@@H]7[C@@H]6O3)[C@H]5O4	3	0.003	10	0.03	9.10
C=C1C[C@@H]2CC[C@@]34C[C@@H]5O[C@@H]6C(O[C@H]7CC[C@H](CC(=O)O[C@@H]8[C@@H](C)[C@@H]9O[C@H](CO)[C@@H](O)C[C@@H]9O[C@H]8C[C@H]8O[C@@H](CC[C@@H]1O2)C[C@@H](C)C8=C)O[C@@H]7[C@@H]6O3)[C@H]5O4	–	0.009	24	–	–
C=C1C[C@@H]2CC[C@@]34C[C@@H]5O[C@@H]6C(O[C@H]7CC[C@H](CC(=O)C[C@@H]8[C@@H](OC)[C@@H](C[C@@H](O)CO)O[C@H]8C[C@H]8O[C@@H](CC[C@@H]1O2)C[C@@H](C)C8=C)O[C@@H]7[C@@H]6O3)[C@H]5O4	13	0.003	33	0.1	8.72
C=C1C[C@@H]2CC[C@@]34C[C@@H]5O[C@@H]6C(O[C@H]7CC[C@H](CC(=O)C[C@@H]8[C@@H](OC)[C@@H](C[C@H](O)CSc9ccc(OC)cc9)O[C@H]8C[C@H]8O[C@@H](CC[C@@H]1O2)C[C@@H](C)C8=C)O[C@@H]7[C@@H]6O3)[C@H]5O4	1.7	0.003	10	0.03	9.15
C=C1C[C@@H]2CC[C@@]34C[C@@H]5O[C@@H]6C(O[C@H]7CC[C@H](CC(=O)O[C@@H]8[C@@H](OC)[C@H](O)[C@H](CCO)O[C@H]8C[C@H]8O[C@@H](CC[C@@H]1O2)C[C@@H](C)C8=C)O[C@@H]7[C@@H]6O3)[C@H]5O4	–	0.01	30	–	–
C=C1C[C@@H]2CC[C@@]34C[C@@H]5O[C@@H]6C(O[C@H]7CC[C@H](CC(=O)C[C@@H]8[C@@H](OC)[C@@H](C[C@H](O)COS(=O)(=O)c9ccc(C)cc9)O[C@H]8C[C@H]8O[C@@H](CC[C@@H]1O2)C[C@@H](C)C8=C)O[C@@H]7[C@@H]6O3)[C@H]5O4	2.4	0.007	4	0.03	8.70
C=C1C[C@@H]2CC[C@@]34C[C@@H]5O[C@@H]6C(O[C@H]7CC[C@H](CC(=O)C[C@@H]8[C@@H](OC)[C@@H](C[C@H](O)CNC)O[C@H]8C[C@H]8O[C@@H](CC[C@@H]1O2)C[C@@H](C)C8=C)O[C@@H]7[C@@H]6O3)[C@H]5O4	7	0.01	1	0.01	8.48
C=C1C[C@@H]2CC[C@@]34C[C@@H]5O[C@@H]6C(O[C@H]7CC[C@H](CC(=O)C[C@@H]8[C@@H](OC)[C@@H](C[C@H](O)CN(C)C)O[C@H]8C[C@H]8O[C@@H](CC[C@@H]1O2)C[C@@H](C)C8=C)O[C@@H]7[C@@H]6O3)[C@H]5O4	22	0.001	10	0.01	8.92
C=C1C[C@@H]2CC[C@@]34C[C@@H]5O[C@@H]6C(O[C@H]7CC[C@H](CC(=O)C[C@@H]8[C@@H](OC)[C@@H](C[C@H](O)COC(=O)Nc9ccc(OC)cc9)O[C@H]8C[C@H]8O[C@@H](CC[C@@H]1O2)C[C@@H](C)C8=C)O[C@@H]7[C@@H]6O3)[C@H]5O4	5.8	0.003	10	0.03	9.07
C=C1C[C@@H]2CC[C@@]34C[C@@H]5O[C@@H]6C(O[C@H]7CC[C@H](CC(=O)C[C@@H]8[C@@H](OC)[C@@H](C[C@H](O)CN9CCOCC9)O[C@H]8C[C@H]8O[C@@H](CC[C@@H]1O2)C[C@@H](C)C8=C)O[C@@H]7[C@@H]6O3)[C@H]5O4	4.7	0.003	7	0.02	9.37
C=C1C[C@@H]2CC[C@@]34C[C@@H]5O[C@@H]6C(O[C@H]7CC[C@H](CC(=O)C[C@@H]8[C@@H](OC)[C@@H](C[C@H](O)CNC(=O)C(=O)c9ccccc9)O[C@H]8C[C@H]8O[C@@H](CC[C@@H]1O2)C[C@@H](C)C8=C)O[C@@H]7[C@@H]6O3)[C@H]5O4	3.6	0.003	3	0.01	9.06
C=C1C[C@@H]2CC[C@@]34C[C@@H]5O[C@@H]6C(O[C@H]7CC[C@H](CC(=O)C[C@@H]8[C@@H](OC)[C@@H](C[C@H](O)COC(=O)Nc9ccccc9)O[C@H]8C[C@H]8O[C@@H](CC[C@@H]1O2)C[C@@H](C)C8=C)O[C@@H]7[C@@H]6O3)[C@H]5O4	5.7	0.003	22	0.065	9.00
C=C1C[C@@H]2CC[C@@]34C[C@@H]5O[C@@H]6C(O[C@H]7CC[C@H](CC(=O)O[C@@H]8[C@@H](OC)[C@@H](C[C@H](O)CO)O[C@H]8C[C@H]8O[C@@H](CC[C@@H]1O2)C[C@@H](C)C8=C)O[C@@H]7[C@@H]6O3)[C@H]5O4	–	0.002	8	–	–
C=C1C[C@@H]2CC[C@@]34C[C@@H]5O[C@@H]6C(O[C@H]7CC[C@H](CC(=O)O[C@@H]8[C@@H](C)[C@@H]9O[C@@H]%10C[C@]%11(C[C@@H]%12O[C@]%13(C[C@H](C)[C@@H]%14O[C@H]([C@@H](O)C[C@@H](O)CO)C[C@@H]%14O%13)C[C@H](C)[C@@H]%12O%11)O[C@@H]%10C[C@@H]9O[C@H]8C[C@H]8O[C@@H](CC[C@@H]1O2)C[C@@H](C)C8=C)O[C@@H]7[C@@H]6O3)[C@H]5O4	2.8	0.008	3	0.025	9.13
C=C1C[C@@H]2CC[C@@]34C[C@@H]5O[C@@H]6C(O[C@H]7CC[C@H](CC(=O)C[C@@H]8[C@@H](OC)[C@@H](CC(=O)CO)O[C@H]8C[C@H]8O[C@@H](CC[C@@H]1O2)C[C@@H](C)C8=C)O[C@@H]7[C@@H]6O3)[C@H]5O4	3.7	0.003	10	0.03	8.96
